Structures are written as SMILES.

The target in the first data set is T1, Peroxisome proliferator-activated receptor alpha (Homo sapiens) (UniProt Q07869).
T1 sequence (whole entry): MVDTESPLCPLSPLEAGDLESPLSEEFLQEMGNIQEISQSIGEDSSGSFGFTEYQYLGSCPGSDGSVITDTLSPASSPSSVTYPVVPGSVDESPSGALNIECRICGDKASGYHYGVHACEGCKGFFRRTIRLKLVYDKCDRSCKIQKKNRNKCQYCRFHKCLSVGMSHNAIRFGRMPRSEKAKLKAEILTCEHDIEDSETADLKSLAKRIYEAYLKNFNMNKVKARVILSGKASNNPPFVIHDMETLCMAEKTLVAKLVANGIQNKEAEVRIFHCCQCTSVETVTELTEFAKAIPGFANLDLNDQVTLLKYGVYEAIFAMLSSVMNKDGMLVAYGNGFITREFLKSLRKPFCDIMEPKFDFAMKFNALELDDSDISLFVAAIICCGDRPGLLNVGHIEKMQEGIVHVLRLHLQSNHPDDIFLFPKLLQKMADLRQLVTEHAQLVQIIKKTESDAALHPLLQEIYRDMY
Briefly: Transactivation of GAL4-fused PPARalpha ligand binding domain transfected in human HepG2 cells at 10 uM after 20 hrs by luciferase reporter gene assay relative to control. It counts as cell-based.
Details: not given
A digest of the protocol:
(§1)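 PPARα transactivation was measured by luciferase reporter in HepG2 cells. Activity was compared with a vehicle group, and ciprofibrate (1 µM) was the positive control.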
With `OC[C@H]1O[C@@H](O[C@H](CCc2ccc(O)c(O)c2)C[C@H](O)CCc2ccc(O)cc2)[C@H](O)[C@@H](O)[C@@H]1O`, the fold change (FC) was found to be 1.4.
Still for that read-out and setting: next, `OC[C@H]1O[C@@H](Oc2ccc(CCCC[C@H](O)CCc3ccc(O[C@@H]4O[C@H](CO)[C@@H](O)[C@H](O)[C@H]4O)c(O)c3)cc2O)[C@H](O)[C@@H](O)[C@@H]1O` [PLANTAGINEOSIDE B]: 1.3.

The next data set deals with HepG2. Briefly: Cytotoxicity against human HepG2 cells assessed as cell viability at 10 uM after 24 hrs by MTS assay. It counts as cell-based. The settings on record: hepg2, 24 h.
Regarding `OC[C@H]1O[C@@H](O[C@H](CCc2ccc(O)c(O)c2)C[C@H](O)CCc2ccc(O)cc2)[C@H](O)[C@@H](O)[C@@H]1O`, the Activity entry is on record as “Non-toxic”.
As for `OC[C@H]1O[C@@H](Oc2ccc(CCCC[C@H](O)CCc3ccc(O[C@@H]4O[C@H](CO)[C@@H](O)[C@H](O)[C@H]4O)c(O)c3)cc2O)[C@H](O)[C@@H](O)[C@@H]1O` [PLANTAGINEOSIDE B], the Activity result is recorded as “Non-toxic”.

The next data set addresses T2, Peroxisome proliferator-activated receptor gamma (Homo sapiens, UniProt P37231).
T2 sequence (P37231 whole entry): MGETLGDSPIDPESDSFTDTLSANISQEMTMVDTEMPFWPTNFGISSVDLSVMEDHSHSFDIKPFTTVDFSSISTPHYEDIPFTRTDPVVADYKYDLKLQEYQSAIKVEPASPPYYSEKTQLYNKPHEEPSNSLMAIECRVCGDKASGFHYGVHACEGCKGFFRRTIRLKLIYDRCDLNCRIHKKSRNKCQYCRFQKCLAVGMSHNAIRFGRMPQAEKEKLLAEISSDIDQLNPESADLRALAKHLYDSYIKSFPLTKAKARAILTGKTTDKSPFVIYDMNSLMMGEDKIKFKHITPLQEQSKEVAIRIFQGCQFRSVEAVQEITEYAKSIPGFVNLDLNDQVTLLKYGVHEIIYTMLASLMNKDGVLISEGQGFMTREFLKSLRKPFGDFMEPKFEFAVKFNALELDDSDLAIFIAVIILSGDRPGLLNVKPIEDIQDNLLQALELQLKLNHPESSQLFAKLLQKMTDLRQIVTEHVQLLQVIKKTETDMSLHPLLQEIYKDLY
Briefly: Transactivation of GAL4-fused PPARgamma ligand binding domain transfected in human HepG2 cells after 20 hrs by luciferase reporter gene assay.
Details: not given
It is filed as cell-based.
For the compound `OC[C@H]1O[C@@H](O[C@H](CCc2ccc(O)c(O)c2)C[C@H](O)CCc2ccc(O)cc2)[C@H](O)[C@@H](O)[C@@H]1O`, the 50% effective concentration (EC50) was > 50 µM.
On to `OC[C@H]1O[C@@H](Oc2ccc(CCCC[C@H](O)CCc3ccc(O[C@@H]4O[C@H](CO)[C@@H](O)[C@H](O)[C@H]4O)c(O)c3)cc2O)[C@H](O)[C@@H](O)[C@@H]1O` [PLANTAGINEOSIDE B], for which the EC50 worked out at 33.1 µM.

For a further data set, the target named is T3, Peroxisome proliferator-activated receptor gamma (Homo sapiens) (UniProt P37231).
T3 sequence (whole entry): T2 sequence (P37231 whole entry)
Briefly: Transactivation of GAL4-fused PPARgamma ligand binding domain transfected in human HepG2 cells assessed as upregulation of gene expression at 10 uM by luciferase reporter gene assay relative to control. It counts as cell-based.
Details: not given
Put shortly: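 In HepG2 cells, PPARγ luciferase transactivation was expressed as fold over the vehicle group. Troglitazone (1 µM) was the positive control, and significance was set against vehicle at p < 0.01.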
`OC[C@H]1O[C@@H](Oc2ccc(CCCC[C@H](O)CCc3ccc(O[C@@H]4O[C@H](CO)[C@@H](O)[C@H](O)[C@H]4O)c(O)c3)cc2O)[C@H](O)[C@@H](O)[C@@H]1O` [PLANTAGINEOSIDE B]: the fold change (FC) is 1.5.

The target of a further data set is T4, Peroxisome proliferator-activated receptor alpha (Homo sapiens, UniProt Q07869).
T4 sequence (Q07869 whole entry): T1 sequence (whole entry)
In words: Transactivation of GAL4-fused PPARalpha ligand binding domain transfected in human HepG2 cells after 20 hrs by luciferase reporter gene assay. It counts as cell-based.
Details: not given
A digest of the protocol: as §1
Regarding `OC[C@H]1O[C@@H](O[C@H](CCc2ccc(O)c(O)c2)C[C@H](O)CCc2ccc(O)cc2)[C@H](O)[C@@H](O)[C@@H]1O`, the EC50 was 42.9 µM.
Regarding `OC[C@H]1O[C@@H](Oc2ccc(CCCC[C@H](O)CCc3ccc(O[C@@H]4O[C@H](CO)[C@@H](O)[C@H](O)[C@H]4O)c(O)c3)cc2O)[C@H](O)[C@@H](O)[C@@H]1O` [PLANTAGINEOSIDE B], the EC50 is > 50 µM.

Another data set addresses T5, Peroxisome proliferator-activated receptor delta (Homo sapiens) (UniProt Q03181).
T5 sequence (whole entry): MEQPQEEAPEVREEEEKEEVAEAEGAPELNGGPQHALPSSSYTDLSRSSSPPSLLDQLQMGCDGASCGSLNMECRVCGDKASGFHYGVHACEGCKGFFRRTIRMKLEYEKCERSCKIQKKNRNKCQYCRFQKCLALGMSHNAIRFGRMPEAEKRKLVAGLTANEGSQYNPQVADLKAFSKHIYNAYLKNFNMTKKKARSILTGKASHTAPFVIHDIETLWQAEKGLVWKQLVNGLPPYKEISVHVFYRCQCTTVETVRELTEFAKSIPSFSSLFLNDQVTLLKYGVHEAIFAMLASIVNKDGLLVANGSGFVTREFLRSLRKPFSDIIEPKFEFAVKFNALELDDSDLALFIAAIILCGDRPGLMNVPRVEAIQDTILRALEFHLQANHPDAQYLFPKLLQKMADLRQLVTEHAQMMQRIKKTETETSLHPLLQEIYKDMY
Briefly: (§2) Transactivation of GAL4-fused PPARbeta (delta) ligand binding domain transfected in human HepG2 cells after 20 hrs by luciferase reporter gene assay. It is filed as cell-based.
Details: not given
A digest of the protocol: (§3)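 For PPARβ(δ), luciferase transactivation was measured in HepG2 cells against a vehicle group, with L-165041 (1 µM) as positive control. EC50 came from the dose–response, given as mean ± SD (n = 3), with a cutoff of EC50 > 50 µM for inactivity.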
With `OC[C@H]1O[C@@H](O[C@H](CCc2ccc(O)c(O)c2)C[C@H](O)CCc2ccc(O)cc2)[C@H](O)[C@@H](O)[C@@H]1O`, the Activity result was “Dose-dependent effect”.
Still for that read-out and setting: in the case of `OC[C@H]1O[C@@H](Oc2ccc(CCCC[C@H](O)CCc3ccc(O[C@@H]4O[C@H](CO)[C@@H](O)[C@H](O)[C@H]4O)c(O)c3)cc2O)[C@H](O)[C@@H](O)[C@@H]1O` [PLANTAGINEOSIDE B] it was “Dose-dependent effect”.

The target of the next data set is T6, Peroxisome proliferator-activated receptor delta (Homo sapiens, UniProt Q03181).
T6 sequence (Q03181 whole entry): T5 sequence (whole entry)
Described as §2. It is filed as cell-based.
Details: not given
Put shortly: as §3
`OC[C@H]1O[C@@H](O[C@H](CCc2ccc(O)c(O)c2)C[C@H](O)CCc2ccc(O)cc2)[C@H](O)[C@@H](O)[C@@H]1O` yielded a concentration for a half-maximal effect (EC50) of 15.6 µM.
On the same count and under the same terms, in the case of `OC[C@H]1O[C@@H](Oc2ccc(CCCC[C@H](O)CCc3ccc(O[C@@H]4O[C@H](CO)[C@@H](O)[C@H](O)[C@H]4O)c(O)c3)cc2O)[C@H](O)[C@@H](O)[C@@H]1O` [PLANTAGINEOSIDE B] it was 13.1 µM.

The target of the next data set is T7, Peroxisome proliferator-activated receptor (Homo sapiens, UniProt P37231+Q07869+Q03181).
T7 sequence (P37231 whole entry): T2 sequence (P37231 whole entry)
T7 sequence (Q07869 whole entry): T1 sequence (whole entry)
T7 sequence (Q03181 whole entry): T5 sequence (whole entry)
Briefly: (§4) Transactivation of PPAR transfected in human HepG2 cells after 20 hrs by luciferase reporter gene assay. It is filed as cell-based.
Details: not given
Compound `OC[C@H]1O[C@@H](O[C@H](CCc2ccc(O)c(O)c2)C[C@H](O)CCc2ccc(O)cc2)[C@H](O)[C@@H](O)[C@@H]1O` registered a 50% effective concentration (EC50) of 0.3 µM.
The same measure, in the same setting: in the case of `OC[C@H]1O[C@@H](Oc2ccc(CCCC[C@H](O)CCc3ccc(O[C@@H]4O[C@H](CO)[C@@H](O)[C@H](O)[C@H]4O)c(O)c3)cc2O)[C@H](O)[C@@H](O)[C@@H]1O` [PLANTAGINEOSIDE B] it was 10.4 µM.

The next data set deals with Peroxisome proliferator-activated receptor (Homo sapiens) (UniProt P37231+Q07869+Q03181). Described as §4. It is filed as cell-based.
Details: not given
`OC[C@H]1O[C@@H](O[C@H](CCc2ccc(O)c(O)c2)C[C@H](O)CCc2ccc(O)cc2)[C@H](O)[C@@H](O)[C@@H]1O`: the Activity result was “Dose-dependent effect”.
The same measure, in the same setting: next, `OC[C@H]1O[C@@H](Oc2ccc(CCCC[C@H](O)CCc3ccc(O[C@@H]4O[C@H](CO)[C@@H](O)[C@H](O)[C@H]4O)c(O)c3)cc2O)[C@H](O)[C@@H](O)[C@@H]1O` [PLANTAGINEOSIDE B]: “Dose-dependent effect”.

Another data set deals with HepG2. Briefly: (§5) Inhibition of NF-kappaB expressed in human HepG2 cells assessed as inhibition of TNFalpha-induced luciferase activity preincubated for 1 hr followed by TNFalpha challenge measured after 1 hr by reporter gene assay. It is filed as cell-based.
Details: not given
A digest of the protocol: (§6)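 HepG2 cells transfected with an NF-κB-luciferase reporter were pretreated with compound at 0.1, 1 and 10 µM, then stimulated with TNF-α at 10 ng/mL. Sulfasalazine at 10 µM served as positive control. Luciferase activity was read. Data are mean ± SD (n = 3), with Dunnett's multiple comparison test, and IC50 was derived from the dose–response.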
Turning to `OC[C@H]1O[C@@H](O[C@H](CCc2ccc(O)c(O)c2)C[C@H](O)CCc2ccc(O)cc2)[C@H](O)[C@@H](O)[C@@H]1O`, the inhibition result was “Dose-dependent effect”.

System in the next data set: not listed separately
Described as §5. It counts as cell-based.
Details: not given
A digest of the protocol:
as §6
On to `OC[C@H]1O[C@@H](O[C@H](CCc2ccc(O)c(O)c2)C[C@H](O)CCc2ccc(O)cc2)[C@H](O)[C@@H](O)[C@@H]1O`, for which the concentration for half-maximal inhibition (IC50) was determined as 0.9 µM.
The same measure, in the same setting: next, `OC[C@H]1O[C@@H](Oc2ccc(CCCC[C@H](O)CCc3ccc(O[C@@H]4O[C@H](CO)[C@@H](O)[C@H](O)[C@H]4O)c(O)c3)cc2O)[C@H](O)[C@@H](O)[C@@H]1O` [PLANTAGINEOSIDE B]: > 10 µM.

The values are drawn from ChEMBL document CHEMBL2157928, “Diarylheptanoid glycosides from Tacca plantaginea and their effects on NF-κB activation and PPAR transcriptional activity” (Bioorg Med Chem Lett, 2012).
